# Measurements gathered from unrelated publications.
# Lines come from different studies, so protocols differ.
# Target: Mitogen-activated protein kinase 1 (MAPK1, Homo sapiens, UniProt P28482)
Compound,observed,action,method,tested at,measurement,value
COc1cc2c(cc1OC)-c1[nH]nc(Nc3cccc(F)c3)c1C2,cell-free assay,,,0.5 µM,remaining signal,85.1%
COc1cc(Nc2cnc(C#N)c(O[C@H](C)CN(C)C)n2)ncc1-c1cnn(C)c1,enzyme activity,inhibitor,radiometric,1 µM,remaining activity,101%
O=C1Cc2c([nH]c3ccc(Br)cc23)-c2ccccc2N1,cell-free assay,,,0.5 µM,remaining signal,90.5%
Cc1ccc(Nc2nccc(N(C)c3ccc4c(C)n(C)nc4c3)n2)cc1S(N)(=O)=O,enzyme activity,inhibitor,,0.3 µM,inhibition,-1%
O=C1Nc2ccc(Cl)cc2C1=Cc1cc(Cl)c(O)c(Cl)c1,cell-free assay,,,0.5 µM,remaining signal,84.3%
COc1cc(Cl)c(C(=O)N[C@@H](CN[C@H]2CC[C@@H](N)CC2)Cc2ccc(C#N)cc2)cc1-c1ccc(CN[C@H](C)c2ccc(C)cc2)o1,enzyme activity,inhibitor,,1 µM,remaining activity,92%
CC(C)(C)c1nc(-c2cccc(NS(=O)(=O)c3c(F)cccc3F)c2F)c(-c2ccnc(N)n2)s1,enzyme activity,inhibitor,radiometric,1 µM,remaining activity,88%
CN(C)C1CCN(CC#Cc2nn(C3CCCC3)c3nc(NCc4ccccc4)ncc23)C1 (stereo not drawn),enzyme activity,inhibitor,FRET,10 µM,inhibition,2%
Cc1cnc(NC2CCOCC2)nc1-n1cnc(C(=O)NC(CN)c2cc(F)cc(Cl)c2)c1 (stereo not drawn),enzyme activity,inhibitor,radiometric,1 µM,remaining activity,2%
Cc1ccc(NC(=O)c2ccc(CN3CCN(C)CC3)cc2)cc1Nc1nc(-c2cccnc2)cs1,cell-free assay,,,0.5 µM,remaining signal,91.6%
Nc1ncnc2occ(-c3ccc(NC(=O)Nc4cc(C(F)(F)F)ccc4F)cc3)c12,cell-free assay,inhibitor,,20 µM,remaining signal,100%
Cc1cc(-n2nc(Cc3cc(F)cc(C(F)(F)F)c3)nc2C)ccc1C(N)=O,cell-free assay,,competition with immobilised ligand,1 µM,remaining binding,100%
CC/C(=N\NC(=O)NCc1cccc(O)c1)c1ccc(O)c(C)c1O,enzyme activity,inhibitor,,0.1 µM,inhibition,-10.1%
C[C@H](c1ccc(F)cc1)N(Cc1cccc(C(=O)O)c1)C(=O)c1cnc2ccccc2c1,cell-free assay,,competition with immobilised ligand,1 µM,remaining binding,99%
CN(c1ncccc1CNc1nc(Nc2ccc3c(c2)CC(=O)N3)ncc1C(F)(F)F)S(C)(=O)=O,enzyme activity,inhibitor,,1 µM,inhibition,88.1%
O=C1NC(=O)c2cc(Nc3ccc(F)cc3)c(Nc3ccc(F)cc3)cc21,cell-free assay,,,0.5 µM,remaining signal,121%
CCOc1cc(-c2nncn2C)ccc1Nc1ncc2cc(C)nc(NCC(C)(C)C)c2n1,enzyme activity,inhibitor,FRET,1 µM,inhibition,< 15%
Cc1ccc(-n2nc(C(C)(C)C)cc2NC(=O)Nc2ccc(OCCN3CCOCC3)c3ccccc23)cc1,enzyme activity,inhibitor,,10 µM,inhibition,-10%
CCN(CC)CCNC(=O)c1c(C)[nH]c(/C=C2\C(=O)Nc3ccc(F)cc32)c1C,enzyme activity,inhibitor,,0.3 µM,inhibition,-6%
Nc1nc(NC2CCCCC2)sc1C(=O)c1ccccc1,enzyme activity,inhibitor,,10 µM,remaining activity,16%
C[C@H](c1ccnc(Nc2nc3ccc(-c4cc(N(C)C)ncn4)cc3[nH]2)c1)N1CCN(C(=O)CC(F)(F)F)CC1,cell-free assay,,competition with immobilised ligand,0.1 µM,remaining binding,78%
N#CCCc1ccc2c(c1)-c1[nH]c3ccc([N+](=O)[O-])cc3c1CC(=O)N2,cell-free assay,,,0.5 µM,remaining signal,119%
CCCOc1ccc(OC)c(F)c1C(=O)c1ccc(C(=O)N[C@@H]2CNC[C@H]2NC(=O)c2ccc3[nH]ncc3c2)cc1,enzyme activity,inhibitor,,10 µM,remaining activity,86%
COc1ccc2c(c1)O[C@H](c1ccc(OC)c(OC)c1)C[C@@H]2NC(=O)C1(c2ccc3c(c2)OC(F)(F)O3)CC1,cell-free assay,,competition with immobilised ligand,1 µM,remaining binding,99%
Oc1cccc(-c2nc(N3CCOCC3)c3oc4ncccc4c3n2)c1,enzyme activity,inhibitor,,10 µM,remaining activity,106%
CO[C@@H](C)c1c(Nc2ccc([C@@H](N(C)C(=O)C3CCS(=O)(=O)CC3)C(F)(F)F)cc2)cnc2cc(Cl)nn12,cell-free assay,,competition with immobilised ligand,1 µM,remaining binding,100%
COc1cc2ncnc(Nc3ccc(Oc4ccccc4)cc3C)c2cc1OC,enzyme activity,inhibitor,,1 µM,inhibition,-2%
CCOCCn1cc(C(=O)Nc2ccc(-n3nc(-c4cccnc4)cc3C(F)(F)F)cn2)ccc1=O,cell-free assay,,competition with immobilised ligand,1 µM,remaining binding,100%
CCN(CC)c1ccc(C2=NNC(=O)CC2C)cc1[N+](=O)[O-] (stereo not drawn),enzyme activity,inhibitor,,10 µM,remaining activity,100%
CCc1ccccc1C(=O)Nc1n[nH]c2c(C)c(F)c(C3C(C#N)=C(C)N(C)C(C)=C3C#N)cc12,cell-free assay,,competition with immobilised ligand,1 µM,remaining binding,86%
O=C(Nc1cnn(-c2csc(C(=O)NC3COC3)c2)c1)Nc1c(F)cccc1Cl,enzyme activity,inhibitor,,5 µM,remaining activity,85.9%
Cc1cc(C)c(-n2ccn3nc(-c4cccnc4)cc23)cc1NC(=O)c1cc(C#N)cc(S(F)(F)(F)(F)F)c1,cell-free assay,,competition with immobilised ligand,0.1 µM,remaining binding,88.1%
CNc1cccc2cc(C(=O)Nc3ccc(C(=O)O)cc3)c(=O)[nH]c12,enzyme activity,inhibitor,,10 µM,inhibition,1.3%
